# Bioassay records deposited in PubChem BioAssay by several laboratories.
# Most compounds without a hit are left out; they make up all but 1.7% or so of the library.
# IDE act – boosts human insulin-degrading enzyme activity in HEK cells. FAbeta-B cleavage, fluorescence polarization; 0% vehicle, 100% cell-free pure enzyme wells. activation, % at 5.96 µM. 340,000 compounds, 0.073% hits. P14735. AID 493087;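 active = activation above the mean of all tested compounds plus 3 SD, set per screening campaign, cut at about 17% in these data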
# HNF4A DNA FP – change in binding of human HNF4 alpha to DNA; AID 1224865; activity change, % at 10 µM; 360,000 compounds, 0.3% hits; HNF4a-FITC DNA binding, fluorescence polarization, 1 h; P41235; in the data active = activity change above about 30%, passing the limit was not always enough
# CSN deneddyl inh – inhibitors of human CSN-mediated cullin deneddylation | Purified CSN, SCF-Nedd8-OG deneddylation, fluorescence polarization | inhibition, % at 12.5 µM | 360,000 compounds, 0.38% hits;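 active = pattern-corrected inhibition above about 35%, with an unprinted fluorescence ratio check between 0.5 and 1.5, limit read from the data, passing the limit was not always enough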
# Target sequence (Q92905 whole entry, looked up, one chain of several): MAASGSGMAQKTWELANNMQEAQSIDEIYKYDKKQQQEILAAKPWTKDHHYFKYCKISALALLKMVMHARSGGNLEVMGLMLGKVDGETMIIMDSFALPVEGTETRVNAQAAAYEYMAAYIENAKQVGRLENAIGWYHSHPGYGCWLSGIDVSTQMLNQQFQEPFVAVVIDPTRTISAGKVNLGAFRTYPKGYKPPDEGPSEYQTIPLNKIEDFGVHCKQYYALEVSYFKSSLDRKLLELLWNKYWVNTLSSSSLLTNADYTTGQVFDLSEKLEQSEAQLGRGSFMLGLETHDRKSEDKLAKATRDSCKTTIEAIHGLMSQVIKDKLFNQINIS
#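 test system = HEK293T-derived human Csn5 enzyme | amount = 0.24 nM Csn5 enzyme, final concentration | medium = Tris/NaCl/DTT buffer, pH 7.5 | schedule = 90 min reaction at room temperature | signal = FP | evaluation = inhibition of Csn5 cleavage, % | compound dosing = single dose of 12.5 µM compound with 0.25% DMSO | probe or stimulus = 10 nM SCFSkp2-Nedd8OG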
# TPT1 inh – C. albicans TPT1 enzyme inhibition | AID 1962 | inhibition, % at 5 µM | recombinant caTPT1, FP RNA substrate dephosphorylation | 300,000 compounds, 0.81% hits;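 active = inhibition above the mean of all tested compounds plus 3 SD, set per screening campaign, cut at about 24% in these data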
# IDE inh – inhibits human insulin-degrading enzyme in HEK cells; P14735; FAbetaB cleavage, fluorescence polarization; inhibition, % at 5.59 µM; 320,000 compounds, 0.41% hits;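 active = percent inhibition above the average of all tested compounds plus 3 SD, set per screening campaign, cut at about 16% in these data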;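 note: IDE supplied by intact live HEK cells; FP after avidin binding of uncleaved biotin substrate so inhibition keeps polarization high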
# Rpn11 inh – Rpn11 (human) deubiquitinase inhibition; 360,000 compounds, 0.59% hits; calls only at 20 µM; human 26S proteasome, Ub4-pepOG fluorescence polarization; 20S core pre-blocked with epoxomicin; O00487;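 active = inhibition at 20 µM, scaled to each plate's controls, above about 33%, limit read from the data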
# TPT1 inh confirm – TPT1 (C. albicans) inhibition, confirmation; shares compounds with TPT1 inh; recombinant caTPT1, fluorescence polarization, RNase T1 coupled; inhibition, % at 5 µM; 2,400 compounds, 74% hits;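 active = inhibition above the primary screen limit, the mean inhibition of all tested compounds plus 3 SD, cut at about 25% in these data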
# RNase T1 inh – RNase T1 inhibition in TPT1 counter-screen; inhibition, % at 5 µM; 2,400 compounds, 83% hits; shares compounds with TPT1 inh; RNase T1 cleavage, fluorescence polarization, 1536-well;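 active = inhibition above the solvent-only control well mean plus 3 SD, limit set per screening run, cut at about 23% in these data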;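 note: inhibitors block cleavage so intact labeled substrate keeps polarization high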
# Target sequence (P00651 whole entry, looked up): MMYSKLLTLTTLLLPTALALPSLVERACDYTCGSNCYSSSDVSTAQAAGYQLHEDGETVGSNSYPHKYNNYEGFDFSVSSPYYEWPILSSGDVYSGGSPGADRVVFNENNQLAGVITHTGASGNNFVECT
# IDE inh confirm – cellular human IDE inhibition, confirmation. shares compounds with IDE inh. HEK cells, FAbetaB cleavage, fluorescence polarization. inhibition, % at 5.59 µM. 1,200 compounds, 51% hits. AID 435028;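 active = mean inhibition across triplicate wells above the cutoff set by the earlier primary insulin-degrading enzyme screen, cut at about 16% in these data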
# HEK cytotox – kills HEK cells in IDE inhibitor counter-screen; shares compounds with IDE inh; HEK293 cytotoxicity, ATP luminescence; inhibition, % at 5.59 µM; 1,200 compounds, 28% hits; AID 449730; in the data active = inhibition above about 22%
# A number is an active result; - = inactive; . = no result shown; + = active, no number.
SMILES,IDE act,HNF4A DNA FP,CSN deneddyl inh,TPT1 inh,IDE inh,Rpn11 inh,TPT1 inh confirm,RNase T1 inh,IDE inh confirm,HEK cytotox
CCOc1nc(NC(=O)NS(=O)(=O)Oc2ccccc2Cl)nc(-c2ccccc2)n1,-,-,-,-,-,-,.,.,.,.
Cc1cc(N2CCN(C)CC2)nc2ccc(NC(=S)N3CCN(c4cccc(Cl)c4)CC3)cc12,-,-,-,-,-,-,.,.,.,.
O=C1/C(=C\c2ccc(O)cc2)SC(=S)N1Cc1ccccc1,-,94,-,75,77,.,83,84,137,-
CN(C)S(=O)(=O)c1ccc(N2CCOCC2)c(C(=O)O)c1,-,-,-,-,-,-,.,.,.,.
c1ccc2c(c1)ncn2Cc1nnc2sc(-c3ccncc3)nn12,-,-,-,-,-,-,.,.,.,.
CCOC(=O)/C(=C/C=C1\Sc2cc(OCC)c(OCC)cc2N1CC)C(C)=O,-,-,-,+,163.1,.,148.7,141.9,92.0,24.7
O=C(N/N=C/c1c(O)ccc2ccccc12)c1cccnc1,-,43,-,64,63,.,99,98,64,76
COc1cc(/C=N/N2C(=O)CSC2=S)ccc1O,-,-,-,28,26,+,28,40,44,-
COc1ccc(-c2nc3c(Cl)cc(C(F)(F)F)cn3c2Cc2ccsc2)cc1OC,.,-,-,.,.,.,.,.,.,.
Cc1cc(/C=C2\NC(=S)N(C)C2=O)ccc1N1CCCC1,-,-,-,137,88,.,128,122,96,-
O=C(NN1C(=O)/C(=C/c2ccc(O)cc2)SC1=S)c1ccccc1O,-,106,-,55,103,.,65,72,120,-
COc1ccccc1NC(=S)NCC1CCCCC1,-,-,-,-,-,-,.,.,.,.
O=c1/c(=C\c2cc([N+](=O)[O-])cc([N+](=O)[O-])c2O)sc2nc3ccccc3n12,-,40,-,91,16,.,91,93,20,-
C=CCN1C(=O)/C(=C/c2ccc(O)c(OC)c2)S/C1=N/c1nccs1,-,95,83,68,154,.,74,77,26,-
NC(=O)CC(NC(=O)Cc1cccc2ccccc12)c1ccc(NCc2ccccc2)c([N+](=O)[O-])c1 (configuration not stated),-,-,-,-,-,-,.,.,.,.
N#C/C(=C/c1ccc(N2CCCCC2)o1)C(=O)Nc1ccc(Cl)cc1,-,-,-,187,71,.,192,174,64,34
N#Cc1cc(Oc2ccccc2)c(-n2nnc3ccccc32)cc1C#N,-,-,-,-,-,-,.,.,.,.
COC(=O)c1sccc1-n1cccc1C(=O)N1CCOCC1,-,-,-,-,-,-,.,.,.,.
CCOC(=O)/C(C#N)=C\c1ccc(O)c(OC)c1,-,-,-,-,-,-,.,.,.,.
C=CCN1C=CC(=C/C=C(/C#N)C(=O)OCC)C=C1,-,-,-,176,44,.,187,173,63,-
C/C(=N\O)C(=O)NCC1CCNCC1,-,-,-,-,-,-,.,.,.,.
Cn1cc(/C=C2\SC(=S)N(NC(=O)c3ccccc3)C2=O)c2ccccc21,-,-,-,137,28,-,55,61,46,-
Cc1oc(C)c2c(=O)ccc3c(c12)OC(N)=C(C#N)C3c1ccccc1Cl (configuration not stated),-,-,-,29,30,.,48,56,26,-
